# Test results: ChEMBL document CHEMBL4342410, “Design and Discovery of N-(3-(2-(2-Hydroxyethoxy)-6-morpholinopyridin-4-yl)-4-methylphenyl)-2-(trifluoromethyl)isonicotinamide, a Selective, Efficacious, and Well-Tolerated RAF Inhibitor Targeting RAS Mutant Cancers: The Path to the Clinic” (J Med Chem, 2020)
# What was measured:
# [1] = Lipophilicity, log P of the compound at pH 6.5; assay type: physicochemical; settings: buffer
# [2] = Cmax in mouse at 4 mg/kg, po; assay type: ADME, organism-based; set-up: dose 4 mg/kg, route oral; settings: in vivo
# [3] = AUC (0 to 24 hrs) in nude rat xenografted with human Calu6 cells harboring KRAS Q61K mutant at 35 mg/kg, po administered daily for 18 days starting from day 13 post tumor implantation and measured on day 31; assay type: ADME, organism-based; set-up: dose 35 mg/kg, time < 24 hr, route oral; settings: in vivo
# Outline: (§1)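 Nude rats carrying Calu-6 (KRAS Q61K) NSCLC xenografts were dosed p.o. once daily at 15, 35, 75 or 150 mg/kg from day 13 to day 31 after implant. Plasma was collected after the last dose and drug concentration was measured. AUC and Cmax were calculated per dose on day 31.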
# [4] = Clearance in dog at 0.2 mg/kg, iv or 0.4 mg/kg, po; assay type: ADME, organism-based, Canis lupus familiaris; settings: in vivo
# [5] = Time at which free plasma concentration stays above in vitro IC50 for CRAF in human Calu6 cells assessed as reduction MEK phosphorylation in nude rat xenografted with human Calu6 cells harboring KRAS Q61K mutant at 150 mg/kg, po; assay type: ADME, organism-based; settings: in vivo
# [6] = Dissociation constant, pKa of the compound; assay type: physicochemical
# [7] = Toxicity in human Calu6 cells harboring KRAS Q61K mutant xenografted nude rat assessed as change in body weight at 15 to 150 mg/kg, po administered daily for 18 days starting from day 13 post tumor implantation and measured during compound dosing; assay type: organism-based; settings: in vivo, 432 h
# Outline: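 Nude rats bearing Calu-6 (KRAS Q61K) NSCLC xenografts were dosed orally once daily with vehicle or 15, 35, 75 or 150 mg/kg. Dosing ran from day 13 after implantation until day 31. Body weight was tracked and expressed as percent change from initial for each treatment group versus the vehicle control.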
# [8] = AUC (infinity) in dog at 0.4 mg/kg, po; assay type: ADME, organism-based, Canis lupus familiaris; set-up: dose 0.4 mg/kg, time infinity, route oral; settings: in vivo
# [9] = system: Serine/threonine-protein kinase B-raf (Homo sapiens), P15056 [V600E]; experiment: Binding affinity to human partial length BRAF V600E mutant (S429 to E741 residues) expressed in mammalian expression system at 1 uM by Kinomescan method relative to control
# Calu-6 [10] = experiment: Antitumor activity against human Calu6 cells harboring KRAS Q61K mutant xenografted in nude rat assessed as tumor growth at 15 mg/kg, po administered daily for 18 days starting from day 13 post tumor implantation and measured on day 31 relative to control; assay type: functional
# Outline: (§2)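 Nude rats bearing Calu-6 (KRAS Q61K) human NSCLC xenografts received vehicle or drug p.o. daily at 15, 35, 75 or 150 mg/kg. Dosing began 13 days after tumor implantation and ran to day 31, i.e. 18 days of treatment. Tumor volumes were read out as %T/C or % regression versus vehicle on day 31. Body weight was also tracked.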
# [11] = Apparent permeability across apical to basolateral side in human Caco2 cells at pH 7.4 by LC/MS/MS analysis; assay type: ADME, cell-based; settings: Caco-2, pH 7.4
# [12] = AUC (0 to 24 hrs) in nude rat xenografted with human Calu6 cells harboring KRAS Q61K mutant at 15 mg/kg, po administered daily for 18 days starting from day 13 post tumor implantation and measured on day 31; assay type: ADME, organism-based; set-up: dose 15 mg/kg, time < 24 hr, route oral; settings: in vivo; outline: as §1
# [13] = Cmax in rat at 4 mg/kg, po; assay type: ADME, organism-based; set-up: dose 4 mg/kg, route oral; settings: in vivo
# Calu-6 [14] = experiment: Antitumor activity against human Calu6 cells harboring KRAS Q61K mutant xenografted in nude rat assessed as tumor regression at 75 mg/kg, po administered daily for 18 days starting from day 13 post tumor implantation and measured on day 31 relative to control; assay type: functional; outline: as §2
# [15] = Volume of distribution at steady state in dog at 0.2 mg/kg, iv or 0.4 mg/kg, po; assay type: ADME, organism-based, Canis lupus familiaris; settings: in vivo, read-out: Vdss
# [16] = AUC (0 to 24 hrs) in nude rat xenografted with human Calu6 cells harboring KRAS Q61K mutant at 150 mg/kg, po administered daily for 18 days starting from day 13 post tumor implantation and measured on day 31; assay type: ADME, organism-based; set-up: dose 150 mg/kg, time < 24 hr, route oral; settings: in vivo; outline: as §1
# [17] = Cmax in nude rat xenografted with human Calu6 cells harboring KRAS Q61K mutant at 35 mg/kg, po administered daily for 18 days starting from day 13 post tumor implantation and measured on day 31; assay type: ADME, organism-based; set-up: dose 35 mg/kg, route oral; settings: in vivo; outline: as §1
# Calu-6 [18] = experiment: Antiproliferative activity against human Calu6 cells harboring KRAS Q61K mutant assessed as reduction in cell viability after 72 hrs by CellTiter-Glo assay; assay type: functional, cell-based; settings: Calu-6, 72 h
# [19] = Cmax in dog at 0.4 mg/kg, po; assay type: ADME, organism-based, Canis lupus familiaris; set-up: dose 0.4 mg/kg, route oral; settings: in vivo
# [20] = Apparent permeability across basolateral to apical side in human Caco2 cells at pH 7.4 by LC/MS/MS analysis; assay type: ADME, cell-based; settings: Caco-2, pH 7.4
# Cytochrome P450 3A4 = Cytochrome P450 3A4 (Homo sapiens, UniProt P08684); experiment: Time dependent inhibition of CYP3A4 in human liver microsomes assessed as inactivation rate constant at 10 uM using midazolam as substrate incubated prior to substrate addition and measured after 6 mins in presence of NADPH; assay type: ADME; settings: 0.1 h
# Outline: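 Human liver microsomes (0.5 mg/mL) preincubated with test compound at 10 µM and 1 mM NADPH in phosphate buffer at 37 °C for 0, 5, 15 and 30 min. Mixture then diluted 20-fold and incubated with midazolam (20 µM) at 37 °C for 6 min to measure residual CYP3A4 activity. kobs taken as the initial rate of decline of activity versus preincubation time.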
# [21] = Solubility of compound in pH 6.8 Cl-free PBS buffer by shake-flask assay; assay type: physicochemical
# Outline: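 Shake-flask solubility measured in chloride-free PBS at pH 6.8.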
# [22] = Cmax in nude rat xenografted with human Calu6 cells harboring KRAS Q61K mutant at 15 mg/kg, po administered daily for 18 days starting from day 13 post tumor implantation and measured on day 31; assay type: ADME, organism-based; set-up: dose 15 mg/kg, route oral; settings: in vivo; outline: as §1
# [23] = Distribution coefficient, log D of compound at pH 6.5; assay type: physicochemical; settings: octanol/water
# [24] = Cmax in nude rat xenografted with human Calu6 cells harboring KRAS Q61K mutant at 75 mg/kg, po administered daily for 18 days starting from day 13 post tumor implantation and measured on day 31; assay type: ADME, organism-based; set-up: dose 75 mg/kg, route oral; settings: in vivo; outline: as §1
# [25] = biological target: RAF proto-oncogene serine/threonine-protein kinase (Homo sapiens, UniProt P04049); experiment: Binding affinity to wild-type human partial length CRAF (I330 to T640 residues) expressed in bacterial expression system by Kinomescan method
# [26] = Time of last measurable concentration in nude rat xenografted with human Calu6 cells harboring KRAS Q61K mutant at 150 mg/kg, po administered daily for 18 days starting from day 13 post tumor implantation and measured on day 31; assay type: ADME, organism-based; settings: in vivo, 432 h
# Outline: (§3)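 Calu-6 xenograft nude rats were dosed orally once daily at 15, 35, 75 or 150 mg/kg from day 13 after implantation to day 31. Plasma was collected after the last dose on day 31, drug concentrations were measured, and PK parameters including AUC were calculated for each dose.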
# [27] = Tmax in nude rat xenografted with human Calu6 cells harboring KRAS Q61K mutant at 150 mg/kg, po administered daily for 18 days starting from day 13 post tumor implantation and measured on day 31; assay type: ADME, organism-based; settings: in vivo; outline: as §3
# [28] = biological target: Platelet-derived growth factor receptor beta (Homo sapiens, UniProt P09619); experiment: Binding affinity to wild-type human partial length PDGFRB (V582 to Y1009 residues) expressed in bacterial expression system at 1 uM by Kinomescan method relative to control
# Outline: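 KINOMEscan competition binding panel of about 456 kinases, compound tested at 1 μM. Activity is given as % of control = [(test signal − positive control signal)/(negative control signal − positive control signal)] × 100.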
# RAF proto-oncogene serine/threonine-protein kinase, sequence (P04049 whole entry, the tested form may be a part): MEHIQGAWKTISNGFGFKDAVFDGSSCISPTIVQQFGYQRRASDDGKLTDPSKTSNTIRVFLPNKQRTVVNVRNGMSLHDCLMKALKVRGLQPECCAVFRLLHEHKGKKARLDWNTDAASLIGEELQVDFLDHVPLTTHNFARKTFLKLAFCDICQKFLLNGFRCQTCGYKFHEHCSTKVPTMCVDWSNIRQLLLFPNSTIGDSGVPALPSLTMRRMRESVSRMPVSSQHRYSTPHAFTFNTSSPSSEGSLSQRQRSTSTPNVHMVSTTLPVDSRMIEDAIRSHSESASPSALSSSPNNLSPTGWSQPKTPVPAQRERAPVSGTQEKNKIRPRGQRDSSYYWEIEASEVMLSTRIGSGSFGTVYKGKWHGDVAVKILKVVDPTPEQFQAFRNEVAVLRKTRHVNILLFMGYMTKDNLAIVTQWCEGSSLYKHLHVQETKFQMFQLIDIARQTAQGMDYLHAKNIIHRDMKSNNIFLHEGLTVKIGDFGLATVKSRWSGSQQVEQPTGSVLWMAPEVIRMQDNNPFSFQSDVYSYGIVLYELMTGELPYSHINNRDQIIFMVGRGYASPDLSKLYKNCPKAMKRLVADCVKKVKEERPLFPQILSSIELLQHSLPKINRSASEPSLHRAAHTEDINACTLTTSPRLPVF
# Platelet-derived growth factor receptor beta, sequence (P09619 whole entry, the tested form may be a part): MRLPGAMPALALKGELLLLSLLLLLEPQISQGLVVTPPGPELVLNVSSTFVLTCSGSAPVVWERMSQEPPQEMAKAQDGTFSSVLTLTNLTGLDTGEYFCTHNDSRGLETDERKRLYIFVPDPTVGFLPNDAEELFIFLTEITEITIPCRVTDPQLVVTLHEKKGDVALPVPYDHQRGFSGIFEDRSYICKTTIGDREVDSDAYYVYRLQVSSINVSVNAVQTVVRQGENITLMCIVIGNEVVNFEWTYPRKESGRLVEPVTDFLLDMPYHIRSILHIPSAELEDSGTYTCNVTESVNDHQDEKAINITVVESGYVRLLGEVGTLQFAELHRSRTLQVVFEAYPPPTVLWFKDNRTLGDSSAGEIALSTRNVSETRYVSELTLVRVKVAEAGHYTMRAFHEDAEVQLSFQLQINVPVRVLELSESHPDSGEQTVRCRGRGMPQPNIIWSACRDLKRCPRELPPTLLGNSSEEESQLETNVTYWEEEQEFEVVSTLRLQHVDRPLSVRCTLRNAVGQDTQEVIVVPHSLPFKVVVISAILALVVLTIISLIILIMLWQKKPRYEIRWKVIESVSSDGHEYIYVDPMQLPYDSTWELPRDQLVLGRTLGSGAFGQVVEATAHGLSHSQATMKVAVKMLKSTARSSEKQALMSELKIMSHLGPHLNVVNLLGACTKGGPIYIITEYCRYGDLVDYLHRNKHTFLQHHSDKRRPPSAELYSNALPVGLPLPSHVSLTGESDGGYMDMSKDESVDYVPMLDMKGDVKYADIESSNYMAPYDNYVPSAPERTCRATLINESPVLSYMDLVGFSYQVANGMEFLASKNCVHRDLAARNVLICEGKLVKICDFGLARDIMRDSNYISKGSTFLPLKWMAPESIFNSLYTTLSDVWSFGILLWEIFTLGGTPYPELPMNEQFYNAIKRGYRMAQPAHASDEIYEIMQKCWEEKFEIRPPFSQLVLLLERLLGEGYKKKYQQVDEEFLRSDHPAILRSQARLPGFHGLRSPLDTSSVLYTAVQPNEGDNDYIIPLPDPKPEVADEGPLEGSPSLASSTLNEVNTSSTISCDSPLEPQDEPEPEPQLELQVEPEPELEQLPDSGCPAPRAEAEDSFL
# Cytochrome P450 3A4, sequence (P08684 whole entry): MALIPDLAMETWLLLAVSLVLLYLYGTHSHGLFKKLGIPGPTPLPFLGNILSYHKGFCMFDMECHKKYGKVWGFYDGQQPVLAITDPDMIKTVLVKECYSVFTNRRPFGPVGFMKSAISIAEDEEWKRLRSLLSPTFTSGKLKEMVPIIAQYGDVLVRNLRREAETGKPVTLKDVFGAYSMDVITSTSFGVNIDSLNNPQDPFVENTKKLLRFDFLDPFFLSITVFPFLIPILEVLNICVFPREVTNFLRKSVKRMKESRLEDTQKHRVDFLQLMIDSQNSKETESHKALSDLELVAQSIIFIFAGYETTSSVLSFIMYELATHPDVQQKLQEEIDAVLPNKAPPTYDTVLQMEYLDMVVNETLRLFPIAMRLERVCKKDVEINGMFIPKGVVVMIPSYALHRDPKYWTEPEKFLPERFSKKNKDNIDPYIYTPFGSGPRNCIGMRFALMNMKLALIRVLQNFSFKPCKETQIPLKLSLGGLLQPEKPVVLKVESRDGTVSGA
# Serine/threonine-protein kinase B-raf (Homo sapiens), P15056 [V600E], sequence (P15056 whole entry V600E, the tested form may be a part): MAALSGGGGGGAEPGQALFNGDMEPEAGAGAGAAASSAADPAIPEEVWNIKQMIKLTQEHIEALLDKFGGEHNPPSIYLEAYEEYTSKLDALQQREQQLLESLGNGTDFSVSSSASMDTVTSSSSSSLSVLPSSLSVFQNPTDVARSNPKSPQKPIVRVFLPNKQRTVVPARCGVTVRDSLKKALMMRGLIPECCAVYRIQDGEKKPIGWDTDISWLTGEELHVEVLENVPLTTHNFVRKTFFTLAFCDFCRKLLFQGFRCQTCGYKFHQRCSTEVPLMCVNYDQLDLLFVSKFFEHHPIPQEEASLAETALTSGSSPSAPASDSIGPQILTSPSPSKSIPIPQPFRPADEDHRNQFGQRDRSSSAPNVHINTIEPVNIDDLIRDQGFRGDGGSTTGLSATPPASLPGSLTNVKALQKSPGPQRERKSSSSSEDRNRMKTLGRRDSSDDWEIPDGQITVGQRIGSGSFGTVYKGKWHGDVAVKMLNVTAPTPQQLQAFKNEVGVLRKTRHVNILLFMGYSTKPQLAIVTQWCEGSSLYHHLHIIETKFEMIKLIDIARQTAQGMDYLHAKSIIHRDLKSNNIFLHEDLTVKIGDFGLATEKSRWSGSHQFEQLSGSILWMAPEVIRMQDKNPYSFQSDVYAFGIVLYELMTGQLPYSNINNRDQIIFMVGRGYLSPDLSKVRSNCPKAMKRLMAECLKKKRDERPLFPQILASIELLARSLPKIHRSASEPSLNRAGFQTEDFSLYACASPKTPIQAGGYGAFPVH
smiles,measurement,setting,value
Cc1ccc(NC(=O)c2ccnc(C(F)(F)F)c2)cc1-c1cc(OCCO)nc(N2CCOCC2)c1 [NAPORAFENIB],logD,[1],> 3
same,Cmax,[2],1600 nM
same,AUC at 24 h,[3],25.2 µM·h
same,clearance,[4],3.5 mL/min/kg
same,T>IC50,[5],24 h
same,pKa,[6],3.86
same,Activity,[7],Non-Toxic
same,AUC(0-inf),[8],3.1 µM·h
same,Activity,[9],> 98%
same,T/C,Calu-6 [10],29%
same,Papp A→B,[11],9 ×10⁻⁶ cm/s
same,AUC at 24 h,[12],7.91 µM·h
same,Cmax,[13],500 nM
same,Activity,Calu-6 [14],21%
same,Vd,[15],1.7 L/kg
same,AUC at 24 h,[16],217 µM·h
same,Cmax,[17],2350 nM
same,EC50,Calu-6 [18],280 to 470 nM
same,Cmax,[19],400 nM
same,Papp B→A,[20],19 ×10⁻⁶ cm/s
same,K,Cytochrome P450 3A4,0.01 min⁻¹
same,solubility thermodynamic,[21],20 µM
same,Cmax,[22],878 nM
same,logD,[23],> 4
same,Cmax,[24],8680 nM
same,Kd,[25],3.6 nM
same,Tlast,[26],24 h
same,Tmax,[27],5.5 h
same,Activity,[28],> 99%
